The full list was thinned out, with hits kept by preference.
D1 allo mod – allosteric modulators of human D1 dopamine receptor; B-score at 10 µM; P21728; actives 5.9% (n = 58,000); HEK293 D1, CRE-luciferase, dopamine EC30 potentiation; actives deviate in either direction;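 active = luminescence count or its row- and column-corrected plate score outside the 99.7% band of the plate's sample wells, on either side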
Target sequence (P21728 whole entry, looked up): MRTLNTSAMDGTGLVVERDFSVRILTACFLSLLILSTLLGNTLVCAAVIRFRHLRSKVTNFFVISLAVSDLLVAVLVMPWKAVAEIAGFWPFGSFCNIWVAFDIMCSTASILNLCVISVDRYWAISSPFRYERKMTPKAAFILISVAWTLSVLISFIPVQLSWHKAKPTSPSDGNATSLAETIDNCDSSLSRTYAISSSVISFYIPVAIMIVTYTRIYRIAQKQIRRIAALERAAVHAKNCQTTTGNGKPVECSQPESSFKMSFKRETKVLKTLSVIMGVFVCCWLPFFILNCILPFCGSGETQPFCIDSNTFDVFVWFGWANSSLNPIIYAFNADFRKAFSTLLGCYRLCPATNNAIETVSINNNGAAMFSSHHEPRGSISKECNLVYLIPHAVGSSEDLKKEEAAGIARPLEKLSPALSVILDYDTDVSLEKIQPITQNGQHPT
Calb biofilm kill – kills Candida albicans biofilms; C. albicans biofilm + clotrimazole, Alamar Blue; inhibition, % at 6 µM; actives 0.14% (n = 85,000);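 active = inhibition above 20%; inactive = inhibition below 20%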;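 note: preformed 24 hr biofilms exposed to compound for 48 hr; 0% = biofilm without compound and 100% = blank killed by clotrimazole plus chlorhexidine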
DAT uptake mod – modulates human dopamine transporter uptake under cocaine. Q01959. LLC-PK1 hDAT cells, [14C]-dopamine uptake with cocaine IC80; actives deviate in either direction. B-score at 10 µM. actives 1.3% (n = 110,000). AID 449768;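 active = Z score or B-score, a plate-position-corrected score, falls beyond the plate's 99.7% confidence bounds, in either direction; inactive = both scores lie inside the 99.7% bounds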;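 note: scored against the spread of the other compound wells on the same plate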
MMP13 inh – blocks human MMP13 activity | MMP-13 fTHP FRET cleavage, Mca fluorescence | inhibition, % at 4 µM | actives 0.07% (n = 65,000);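 active = inhibition above the mean of compound-free control plate wells plus 3 SD, cut at about 14% in these data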;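 note: 0% = DMSO wells and 100% = wells with reference MMP-13 inhibitor after basal subtraction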
AP complement – orthogonal test for alternative complement pathway inhibitors; Human serum alternative complement pathway, LPS-coated ELISA, C3 deposition; tested in compound mixtures; inhibition, % at 5 µM; actives 0.08% (n = 62,000); AID 1235;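 active = inhibition above 30% in each of the two pooled mixtures holding the compound, so the lower value exceeds 30%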;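 note: 0% = serum in Mg-EGTA without compound and 100% = EDTA serum blank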
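Assay system: human serum alternative complement pathway, C3 deposition on LPS-coated wells; Dosing: 5 µM per compound in ten-compound mixtures; Detection: Anti-C3 ELISA, OD 450 nm; Buffer or medium: Mg2+-EGTA GVB++ buffer containing human serum at 1:15 dilution; Timing: 1 h at 37 °C; Replication: two different pools per compound.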
* = called active by the depositor; · = no result shown; ! = a repeat was not active.

SMILES	D1 allo mod	Calb biofilm kill	DAT uptake mod	MMP13 inh	AP complement
Cc1ccc(OCC(O)Cn2c3ccccc3c3ccccc32)cc1 (stereo unspecified)	·	·	1.7*	·	·
O=S(=O)(c1ccc(Oc2ccc(S(=O)(=O)N3CCOCC3)cc2)cc1)N1CCOCC1	-1.2	-2	0.33	0	21
COc1cc2c(c(OC)c1CC=C(C)C)C[C@H](c1ccc(O)cc1O)CO2	·	·	3.3	·	·
O=C(NCc1nc2ncc(Br)cc2[nH]1)c1ccccc1	-0.96	-4	-7.3*	-1	-20
COC(=O)c1[nH]c2cc(C)ccc2c1NC(=O)CN1CCCc2ccccc21	-0.038	·	2.8*	-4	3
Nc1ncnc2c1nc(Sc1ccc(Cl)cc1)n2[C@@H]1O[C@@H]2COP(=O)(O)O[C@H]2[C@H]1O	·	·	-0.21	·	·
CCOc1cc(C(=O)Nc2cc(C)ccn2)cc(OCC)c1OCC	-1.5	8	3*	-2	2
COc1cc(C)c(S(=O)(=O)NCc2ccc3c(c2)OCO3)cc1C	-1.1	27*	0.32	3	10
Cn1c(SCC(=O)N2CCCc3ccccc32)nnc1-c1c[nH]c2ccccc12	-0.4	·	3.6*	-3	·
O=C(c1ccc(Br)o1)N1CCN(Cc2ccc3c(c2)OCO3)CC1	-1.6	8	0.52	-13	-6
COCCN=C1Sc2nc3ccc(C)cc3cc2CN1Cc1ccco1	·	·	3.2*	·	·
CC(C)N(C=O)C1(C(=O)NC2CCCCC2)CCCCC1	-3.3*	7	0.93	2	11
CC(C)(C)c1csc(NC(=O)c2ccc(Cl)s2)n1	0.62	4	-2.6*	3	·
O=C(Cc1ccccc1)Nc1ccccc1N1CCOCC1	·	5	0.26	·	·
Cc1ccccc1C(=O)Nc1ccc2c(c1)OCO2	-4.3*	3	2	0	13
CN(C)NC(=O)c1ccsc1NC(=O)c1ccc(S(=O)(=O)N(C)C)cc1	·	·	0.47	·	·
COc1cnc(SCc2c(Cl)cccc2Cl)nc1Cl	·	·	-0.99	·	·
CCOc1ccccc1NC(=O)N1CCC(n2nnc3cc(C)ccc32)CC1	·	-2	2.4*	-1	21
O=C(CSc1nnc(-c2ccc(OC(F)F)cc2)o1)NCc1cccs1	·	4	-0.12	·	·
CC1CCCN(c2nc3c(c(=O)[nH]c(=O)n3C)n2CCSc2nc3ccccc3o2)C1 (stereo unspecified)	·	11	0.25	3	10
CC(C)Cn1c(N)c(C(=O)COC(=O)c2cc(-c3ccccc3)nc3ccccc23)c(=O)n(C)c1=O	·	·	2.5*	·	·
CCOC(=O)c1c(C)c(C(=O)NCc2ccc3c(c2)OCO3)c(C)n1CC	2.7	10	·	-3	20
COc1ccc(-c2cc(C(=O)NCc3cccnc3)no2)cc1	-1.4	5	1	-13	18
CN1C(=S)SC(/[N+]([O-])=C\c2cccs2)C1(C)C (stereo unspecified)	-7.5*	4	-0.62	-2	12
CCC(=O)NC(C)C(c1cccs1)N1CCN(c2ccccc2)CC1 (stereo unspecified)	0.8	-10	-2.5	3	·
SMILES	D1 allo mod	Calb biofilm kill	DAT uptake mod	MMP13 inh	AP complement
CC(O)[C@H]1CN=C(N)N1CCCCC1CCCCC1 (stereo partly specified)	·	·	-4.7*	·	·
Cc1ccc(C)c(N2CCN(C(=O)CC3Sc4ccccc4NC3=O)CC2)c1 (stereo unspecified)	0.71	3	3.4*	2	13
Cc1nnc2sc(-c3csc4c3CCCC4)nn12	0.99	4	3.4*	5	16
COC(=O)[C@H](Cc1ccccc1)NC(=O)O[C@H]1C(=O)c2ccc(OC)cc2O[C@@H]1c1ccc2c(c1)OCO2	·	·	-0.09	·	·
Cc1cc(C(=O)NCCN2CCN(c3cccc(Cl)c3)CC2)n(-c2ccccc2)n1	-3.2*	-2	-0.19	2	12
COc1ccccc1N1CCN(C(=O)c2ccc(NC(C)=O)cc2)CC1	-0.71	8	-3.1*	3	10
O=C(CSc1ncn[nH]1)NCCC(c1ccccc1)c1ccccc1	·	9	-0.88	·	·
Nc1nncn1C(=O)c1cccs1	-0.28	9	2.8*	-3	5
Cc1ccc(Cn2c(C3CCCN3c3nc(-c4cc(Cl)c(N)c(Cl)c4)cs3)nc3cc(Cl)c(Cl)cc32)cc1 (stereo unspecified)	·	·	-2.2	·	·
CCOCCn1c(SCC)nc2c1c(=O)[nH]c(=O)n2C	1.6	·	-0.2	0	14
CC(Oc1ccccc1Cl)C(=O)N(Cc1ccco1)C1CCS(=O)(=O)C1 (stereo unspecified)	-0.29	-2	-1.3	3	9
COc1cc(NC(C)C(=O)N2CC(C)OC(C)C2)cc(OC)c1 (stereo unspecified)	·	-1	-0.74	·	·
CC(C)Cn1c(SCC(=O)NCc2ccc(Cl)cc2)nnc1-c1cccc(S(=O)(=O)N2CCOCC2)c1	·	4	0.43	·	·
Cc1oc(-c2ccc(Cl)cc2)nc1CN1CCC(C(=O)NCc2ccco2)CC1	-3.2*	-4	0.13	-12	8
COC(=O)c1ccc2c(=O)n(CCCCCC(=O)N3CCN(c4ccccc4)CC3)c(=O)[nH]c2c1	-0.69	2	-8.3*!	0	22
O=C(C1CC1)N1CCc2cc(Br)cc(S(=O)(=O)N3CCCCCC3)c21	·	7	6*	2	9
O=C(NCc1ccccc1Cl)C1CCCN(S(=O)(=O)c2cccc3nsnc23)C1 (stereo unspecified)	·	2	0.87	·	·
CC(=O)OC1COC(OC2C(O)C(C)OC(OC3C(OC4CCC5(C)C(CCC6(C)C5CC=C5C7CC(C)(C)CCC7(C(=O)O)CCC56C)C4(C)CO)OCC(O)C3O)C2O)C(O)C1OC(C)=O (stereo unspecified)	·	·	-10*	·	·
c1ccc(Cn2ccc(-c3cnc(-c4ccccc4)s3)n2)cc1	·	1	0.87	·	·
Cc1oc(-c2cccc(Cl)c2)nc1CN1CCC(C(=O)NCc2ccco2)CC1	0.4	·	-1.4	7	8
Cc1cc(OCC(=O)Nc2ccc(F)c(F)c2)nc(C(C)C)n1	·	·	-0.025	·	·
O=C(CSc1nccn1-c1ncc(C(F)(F)F)cc1Cl)c1ccc(Cl)cc1	·	·	2.5	·	·
COc1cccc(CN2C(=O)[C@@H]3Cc4c([nH]c5ccccc45)C(C)(C)N3C2=O)c1	·	·	1	·	·
Cc1cc(C)c(S(C)(=O)=O)c(Sc2ccc(Cl)cc2)n1	·	·	-0.91	·	·
CC(C)c1ccc(-c2nn(-c3ccccc3)cc2C2C(C#N)=C(N)OC3=C2C(=O)CC(C)(C)C3)cc1 (stereo unspecified)	·	·	0.53	·	·
SMILES	D1 allo mod	Calb biofilm kill	DAT uptake mod	MMP13 inh	AP complement
O=C(CNC(=O)c1ccc(Cl)cc1Cl)NCCCn1ccnc1	·	0	-0.82	·	·
Cc1nn(-c2ccccc2)c2sc(C(=O)OCN3C(=O)c4ccccc4C3=O)cc12	5.3*	3	-0.017	0	0
Nc1ccc2c(c1)C(=O)C(=O)c1ccccc1-2	·	3	-3.2*	·	·
CC(C)CCn1c(=O)c2ccccc2n2c(CN(C)Cc3ccccc3)nnc12	2.2	5	-8.6*	6	15
CC(C)C(=O)Nc1cccc(-c2cnc3ccccc3n2)c1	·	11	2.7*	·	·
O=C1CC(c2ccc(Cl)cc2)CC(O)=C1C=NCc1ccc(Cl)c(Cl)c1 (stereo unspecified)	·	·	0.6	·	·
CN1C(C(=O)NCc2cccc(C(F)(F)F)c2)CC2Cn3c(nc4cc5ccccc5cc43)C21 (stereo unspecified)	·	·	1.5*	·	·
Cc1ccc(C2C3CN(C(C)C)CC=C3C(C#N)=C(N)C2(C#N)C#N)cc1 (stereo unspecified)	-3.1*	·	·	-41	-4
